Compound activity: PubChem BioAssay, Sanford-Burnham Center for Chemical Genomics
Apaf-1 act – activators of human Apaf-1 apoptosome, primary screen, biochemical, DEVD-Rh110 fluorescence, uHTS | Apaf-1 apoptosome caspase-3 activation; hits give low values | actives 0.31% (n = 330,000) | Apoptotic protease-activating factor 1 (Homo sapiens), O14727 | activity change, negative = activation, % at 20 µM | AID 489031, 2010;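 active = activity change at or below -40% at 20 µM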
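System: Reconstituted apoptosome of Apaf-1, cytochrome c, caspase-9, procaspase-3 | Reagent: dATP, cytochrome c, and (Z-DEVD)2-Rh110 caspase-3 substrate | Times: 30 min compound preincubation and 50 min reaction, both room temperature | Detection: Caspase-3-released Rh110 fluorescence, 540 nm emission, 480 nm excitation | Measure: Caspase-3 activity via Apaf-1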
Rh110 interf act – Rh110 fluorescence interference by putative Apaf-1 activators, confirmation, artefact control for Apaf-1 activator project, biochemical, 20 µM. fluorescence interference (activity change), % at 20 µM, hits read low. quenched caspase reaction, Ex480/Em540. 980 tested, under 10 active. shares compounds with Apaf-1 act;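 active = mean activity change at or below -40% when tested at 20 µM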
Apaf-1 act conf2 – Apaf-1 activators, single-dose retest, confirmation, biochemical, fluorescence, DEVD-Rh110, 20 µM; shares compounds with Apaf-1 act; reconstituted apoptosome caspase-3 activity; hits give low values; activity change, negative = activation, % at 20 µM; actives 5% (n = 980); AID 504617, 2011;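 active = mean activity change at or below -40%, meaning activation of 40% or more, at 20 µM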
Hits are given with their value; . = inactive. Not all results are given here.

SMILES | Apaf-1 act | others
COc1cc2c(cc1O)[C@@H]1Cc3ccc(OC)c(O)c3CN1CC2 | .
CN1CCc2cc3c(c4c2C1Cc1ccccc1-4)OCO3 (stereo not given) | .
CC(C)CCNC(=O)c1c(N)n(CC2CCCO2)c2nc3ccccc3nc12 (stereo not given) | .
COCCCn1c(N)c(C(=O)OCCOC)c2nc3ccccc3nc21 | .
C[N+]1(C)[C@@H]2CC[C@H]1CC(OC(=O)[C@@H](CO)c1ccccc1)C2 (stereo not given in full) | .
CNCCc1nc(N)n[nH]1 | -74 | Rh110 interf act=.;Apaf-1 act conf2=.
CC[C@@H](CO)NC(=O)[C@@H]1C=C2c3cccc4c3c(cn4C)C[C@H]2N(C)C1 | .
CN1CC[C@@]2(C)c3cc(O)ccc3N(C)C2O1 (stereo not given in full) | .
O=[N+]([O-])c1ccc(NCc2ccc(Cl)cc2)c2ccncc12 | .
COC(=O)C1=C(c2cccc(OCc3ccccc3)c2)C[C@@H]2CC[C@H]1N2C(=O)NC1CCN(Cc2ccccc2)CC1 | .
CCOc1ccc(Cl)cc1CNCCc1ccc(F)cc1 | -44 | Rh110 interf act=.;Apaf-1 act conf2=.
CCCNC(=O)c1c(N)n(Cc2ccc3c(c2)OCO3)c2nc3ccccc3nc12 | .
Cc1nc2c(=O)n(C)c(=O)nc-2n(C)n1 | .
